Screens as filed in PubChem.
CSC inhib: cancer stem cell viability inhibitors, primary screen, luminescence; cancer stem cell-like cells viability; AID 2717, 2010; inhibition, % at 7.5 µM; actives 1.1% (n = 300,000); in the data active means inhibition above about 75%; tested in HMLE shEcad cells
Beta apoptosis: inhibitors of cytokine-induced beta cell apoptosis, primary screen, luminescence | AID 435005, 2010 | actives 0.8% (n = 300,000) | INS-1E cytokine-induced death, ATP luminescence, 48 h; percent of positive-control rescue, neutral wells zero | protection from apoptosis, % (concentration not given with the values);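 active means Every replicate reaches about 75%, or at least half do and their mean reaches it too, limit read from the data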;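 further: 0% = cytokine-treated negative control wells and 100% = positive control rescue; higher means more ATP so stronger rescue from cytokine killing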
T cruzi inh: inhibitors of intracellular T. cruzi growth, primary screen, luminescence, NIH3T3 host cells; T. cruzi beta-gal in NIH3T3, 90 h; inhibition, % (no concentration beside the values); actives 1.4% (n = 300,000); AID 1885, 2009;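 active means mean inhibition across valid replicates above about 55%, limit read from the data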;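 further: signal also drops with host cell toxicity which is not excluded here; 0% = plate median of DMSO wells and 100% = zero luminescence signal; higher percent means less beta-gal luminescence so fewer parasites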
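Assay system: NIH/3T3 host cells with β-galactosidase reporter T. cruzi; input: 5,000 host fibroblasts per well; compound: single 50 nL compound addition per well in DMSO; timing: ≥90 h infection period, 3 h prior cell attachment; measured by: GalScreen β-gal luminescence, detergent lysis, 60 min; evaluation: percent inhibition of parasite-derived β-gal signal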
CHOP inhibitor: inhibitors of CHOP promoter induction, primary screen, cell-based, unfolded protein response, luciferase reporter. CHO-K1 CHOP-promoter luciferase, tunicamycin-induced, 15-18 h. inhibition, % at 10 µM. actives 3.8% (n = 220,000);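 active means compounds that reduced the stress-induced luciferase reporter signal by more than about 70% of percent inhibition, limit read from the data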;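 further: 0% = tunicamycin plus vehicle and 100% = wells without tunicamycin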
PREPL inhibitor: PREPL enzyme inhibitors, primary screen, biochemical, fluorescence polarization | actives 0.68% (n = 320,000) | inhibition, % at 5.96 µM | recombinant PREPL, fluorescence polarization activity-based probe | Prolyl endopeptidase-like (Homo sapiens), Q4J6C6; in the data active means inhibition above about 43%;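 further: 0% = enzyme with DMSO and 100% = wells lacking enzyme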
Target sequence (Q4J6C6 whole entry, looked up): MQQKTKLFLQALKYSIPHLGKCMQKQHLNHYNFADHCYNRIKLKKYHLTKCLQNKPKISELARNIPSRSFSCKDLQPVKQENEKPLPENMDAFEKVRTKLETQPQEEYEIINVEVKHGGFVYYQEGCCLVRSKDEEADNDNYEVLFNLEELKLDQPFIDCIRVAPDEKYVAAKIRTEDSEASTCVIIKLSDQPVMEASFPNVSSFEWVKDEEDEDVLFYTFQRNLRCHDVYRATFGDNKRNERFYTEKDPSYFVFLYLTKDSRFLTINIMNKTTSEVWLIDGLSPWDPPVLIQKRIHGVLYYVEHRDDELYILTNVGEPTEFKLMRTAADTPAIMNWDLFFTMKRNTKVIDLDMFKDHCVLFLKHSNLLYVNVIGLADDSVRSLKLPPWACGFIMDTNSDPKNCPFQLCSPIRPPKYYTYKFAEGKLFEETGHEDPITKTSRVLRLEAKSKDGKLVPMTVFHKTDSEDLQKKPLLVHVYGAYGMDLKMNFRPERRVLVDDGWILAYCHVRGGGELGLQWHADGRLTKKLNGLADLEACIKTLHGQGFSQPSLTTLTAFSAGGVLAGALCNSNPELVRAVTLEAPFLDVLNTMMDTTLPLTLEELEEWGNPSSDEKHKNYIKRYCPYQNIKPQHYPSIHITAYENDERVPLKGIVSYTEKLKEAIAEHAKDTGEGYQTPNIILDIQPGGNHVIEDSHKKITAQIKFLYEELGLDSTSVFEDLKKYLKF
NR3A LBD binder: binders of NR3A ligand-binding domain, primary screen, biophysical, differential scanning fluorimetry, uHTS; AID 1259313, 2017; actives 2.5% (n = 340,000); Glutamate receptor ionotropic, NMDA 3A (GRIN3A) ligand-binding domain; NR3A LBD differential scanning fluorimetry, Tm shift; 0% = protein alone, 100% = glycine-bound protein; Tm shift relative to glycine control, % at 25 µM;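 active means melting temperature shift of at least 10% of the positive control shift, at one fixed dose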
The depositor's hits bear a star; nt = no result given. A selection: hits, their analogues and other compounds. The true share with any hit is near 6.7%.

SMILES	CSC inhib	Beta apoptosis	T cruzi inh	CHOP inhibitor	PREPL inhibitor	NR3A LBD binder
CCC1(C)Cc2c(sc3nc(SC)n(Cc4ccccc4)c(=O)c23)CO1 (centres undefined)	96*	20	21	18	-5	1
O=C(Nc1ccccc1C(=O)NCCc1ccccc1)c1ccco1	nt	1	3	40	-22	16*
COc1cc(NC(=O)OCc2ccccc2)c2ncccc2c1	nt	nt	nt	nt	nt	-1
O=[N+]([O-])c1cccc(N/N=C/c2cc([N+](=O)[O-])ccc2O)c1	1	nt	10	95*	15	31*
COc1cccc(NC(=O)CN(C)C(=O)c2cc(-c3ccccc3)nc3ccc(C)cc23)c1	nt	nt	nt	nt	nt	6
CN(C)C(=O)CSc1nnc(-c2ccc(S(=O)(=O)N3CCCC3)cc2)n1C	-13	-11	-5	nt	7	1
Cc1c([N+](=O)[O-])nnn1-c1cc(Cl)cc(Cl)c1	0	-2	63*	1	3	7
Cc1nc2c(OCc3ccccc3)cccn2c1CC#N	nt	nt	nt	3	nt	nt
COc1cccc(N2C(=O)C(Cc3c[nH]c4ccccc34)NC2=S)c1 (centres undefined)	0	0	-10	27	-5	0
Cc1ccc(/C=C2\SC(N)=NC2=O)s1	nt	1	-6	19	16	-2
CCOc1ccccc1CNC(=O)C1CCCN(c2nnc(C)c3c(C)n(-c4ccccc4)nc23)C1 (centres undefined)	-27	36	30	nt	12	-2
O=C(Nc1ccc(Br)cc1)c1ccc(N2C(=O)C3CC=C(Cl)CC3C2=O)cc1 (centres undefined)	9	-4	-1	77*	-8	26*
Cc1c(-c2cccc(Cl)c2)nc2ccccc2c1C(=O)OCC(=O)Nc1ccc2c(c1)OCO2	155*	13	55*	78*	20	21*
O=S(=O)(c1ccc(Cl)cc1)N1CCN(c2ncnc3sccc23)CC1	12	83*	nt	nt	-51	-2
O=C(N/N=C/c1ccc(Cl)cc1)c1cc2c(s1)-c1ccccc1CC2	38	18	-39	58	4	12*
CCC(=O)OCCNc1cc(Sc2nc3ccccc3[nH]2)c2nonc2c1[N+](=O)[O-]	27	-3	nt	109*	19	-10
COc1ccc(CN2CCN(Cc3c[nH]c4ccccc34)CC2)cc1	5	5	51	nt	5	0
CCOC(=O)/C(=N/Nc1ccc(OC)cc1)N1CCCc2ccccc21	75*	7	27	7	17	-1
COc1cccc(Cn2c(=S)[nH]c3ccc(N4CCOCC4)cc3c2=O)c1	2	-10	7	-15	16	22*
COc1ccc(C2CC(c3ccccc3Br)=NN2c2ccc(S(N)(=O)=O)cc2)cc1 (centres undefined)	nt	nt	nt	nt	nt	14*
Cc1cccc(-c2nc(C#N)c(NC3CCCCC3)o2)c1	99*	3	15	51	6	-13
O=C(Cc1cccs1)Nc1cccc(-c2nc3ccccc3o2)c1	-19	4	4	90*	-28	0
Cc1cc(S(=O)(=O)N2CCCC(N(C)CCc3ccccn3)C2)c(C)s1 (centres undefined)	-11	nt	24	nt	-1	nt
O=C1/C(=N\S(=O)(=O)c2cccs2)C([n+]2cccc(Cc3ccccc3)c2)=C([O-])c2ccccc21	54	101*	12	65	-1	1
Cc1ccccc1-n1ncc(C(C)NS(=O)(=O)c2sccc2C)c1C (centres undefined)	2	-5	6	nt	19	0
CCOc1ccc(NC(=O)c2cc3ccccc3cc2OC)cc1	71	13	-9	nt	17	32*
CCCOc1ccc(NC(=O)CC2C(=O)N(CC)C(=S)N2Cc2cccs2)cc1 (centres undefined)	-5	2	19	93*	1	-1
O=C(CSc1nnc(SCc2ccccc2)s1)N/N=C/c1c[nH]c2ccccc12	nt	nt	4	21	nt	-3
